Bioassay records (PubChem BioAssay)
Lipid droplet: inhibitors of hepatocyte lipid droplet formation, primary screen, imaging, high-throughput imaging, BODIPY stain; AML12 mouse hepatocytes, oleate lipid droplets; actives 0.4% (n = 240,000); AID 1656, 2009; inhibition, % at 6.5 µM;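 active = lipid droplet intensity inhibited by at least 50%, with more than 500 cells counted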
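Assay system: AML12 hepatocytes (mouse) / Also added: 100 µM oleic acid challenge / Times: overnight treatment with compound plus oleate / Detection: high-content imaging of BODIPY-stained droplets and DAPI nuclei / Evaluation: % inhibition of lipid droplet signal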
MEKK2 mut-MEK5: MEK5 binding signal on mutant MEKK2 PB1, primary screen, biochemical, multiplex bead flow cytometry, Alexa488-MEK5. Alexa488-MEK5 binding to MEKK2 mutant. percent response, % at 10 µM. actives 0.35% (n = 290,000); in the data active = percent response above about 24%, passing the limit was not always enough
MEKK3 PB1 HTS: modulators of MEKK3-MEK5 PB1 binding, primary screen, biochemical, wildtype MEKK3, multiplex bead flow cytometry, Alexa488-MEK5 | Mitogen-activated protein kinase kinase kinase 3 (Homo sapiens), Q99759 | bead-based flow cytometry, Alexa488-MEK5 binding to MEKK3; actives lie on both sides; 0 = blocked by unlabeled MEK5, 100 = vehicle | binding response (% of control), % at 10 µM | actives 1.4% (n = 290,000);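 active = binding response more than 3 SD above or below the average of its plate-row segment, actives on both sides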;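 note: Alexa488 bead fluorescence after subtracting the streptavidin-only scavenger bead signal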
Target sequence (Q99759 whole entry, looked up): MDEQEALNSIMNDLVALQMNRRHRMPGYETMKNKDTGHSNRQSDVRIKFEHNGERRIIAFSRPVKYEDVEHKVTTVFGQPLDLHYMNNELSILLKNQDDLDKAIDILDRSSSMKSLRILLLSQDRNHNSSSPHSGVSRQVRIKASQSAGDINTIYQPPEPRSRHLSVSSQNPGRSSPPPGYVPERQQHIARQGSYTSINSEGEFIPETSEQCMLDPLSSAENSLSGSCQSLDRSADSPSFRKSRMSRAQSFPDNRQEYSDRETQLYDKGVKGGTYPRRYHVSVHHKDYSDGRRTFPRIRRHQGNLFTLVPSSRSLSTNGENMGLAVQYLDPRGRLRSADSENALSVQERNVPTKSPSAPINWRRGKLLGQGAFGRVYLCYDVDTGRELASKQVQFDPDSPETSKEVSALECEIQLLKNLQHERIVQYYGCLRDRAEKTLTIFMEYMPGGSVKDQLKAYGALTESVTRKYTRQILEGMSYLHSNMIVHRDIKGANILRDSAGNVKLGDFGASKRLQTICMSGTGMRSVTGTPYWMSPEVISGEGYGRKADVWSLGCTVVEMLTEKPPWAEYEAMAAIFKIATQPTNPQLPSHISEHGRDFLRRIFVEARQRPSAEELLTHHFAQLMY
MEKK2 WT-MEK5: modulators of MEK5 binding to wildtype MEKK2, primary screen, biochemical, multiplex bead flow cytometry, Alexa488-MEK5. Mitogen-activated protein kinase kinase kinase 2 (Homo sapiens), Q9Y2U5. Alexa488-MEK5 binding to MEKK2 WT; actives lie on both sides. binding response (% of control), % at 10 µM. actives 1.1% (n = 290,000). AID 1531, 2009; in the data active = binding response below about 67% or above about 130%
MEKK2wt confirm: modulators of MEK5 binding to wildtype MEKK2, confirmation, biochemical, single concentration, multiplex bead flow cytometry | actives 2.4% (n = 5,900) | binding response (% of control), % at 10 µM | AID 1892, 2009 | Alexa488-MEK5 binding to MEKK2 WT; actives lie on both sides | shares compounds with MEKK3 PB1 HTS; in the data active = binding response below about 16% or above about 210%; inactive = in between
MEKK2mut confirm: mutant MEKK2 PB1-MEK5 binding signal retest – biochemical, single concentration, multiplex bead flow cytometry, confirmation | shares compounds with MEKK3 PB1 HTS | Alexa488-MEK5 binding to MEKK2 mutant | percent response, % at 10 µM | actives 2% (n = 5,900); in the data active = percent response mostly above about 71%, no sharp cut-off; inactive = mostly below about 38%;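 note: higher means compound restores mutant binding toward wildtype level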
MEKK3-MEK5 inh: MEKK3 wild-type PB1 binding to MEK5, inhibitors, confirmation, biochemical, bead multiplex flow cytometry, single concentration, wildtype. shares compounds with MEKK3 PB1 HTS. Alexa488-MEK5 binding to MEKK3; stronger effect = lower value. binding response (% of control), % at 10 µM. actives 1.8% (n = 5,900). AID 1894, 2009;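 active = binding response below 72% of control, or above a set upper limit, though filed actives all read lower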;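 note: 100% = DMSO only wells and 0% = binding blocked by excess unlabeled MEK5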
The depositor's hits bear a star; · = no result shown; [ ] = dose if it differs, or a comment. A selection: hits, their analogues and other compounds. The true share with any hit is near 2.6%.

SMILES	Lipid droplet	MEKK2 mut-MEK5	MEKK3 PB1 HTS	MEKK2 WT-MEK5	MEKK2wt confirm	MEKK2mut confirm	MEKK3-MEK5 inh
CC(C)c1ccccc1NC(=S)NC1CCN(Cc2ccccc2)CC1	-28.9	46.0	109.0	138.0*	112.0	2.0	105.0
COC(=O)c1ccccc1OCCCCN1CC(C)OC(C)C1 (configuration not stated)	19.1	1.0	152.0*	102.0	109.0	12.0	108.0
COc1ccc(C2C3=C(CC(C)(C)CC3=O)Oc3ncn(Cc4ccco4)c(=N)c32)cc1 (configuration not stated)	·	-26.0	2.0*[inhibitor]	-1.0*[inhibitor]	105.0	7.0	103.0
Clc1cccc(Nc2nc(-c3cccnc3)cs2)c1	-34.4	·	·	154.0*	103.0	-1.0	102.0
COc1ccc(-n2c(=O)c3ccccc3n(CC(=O)Nc3cccc(OC)c3)c2=O)cc1	0.4	-16.0	50.0*[inhibitor]	62.0	103.0	6.0	106.0
COC(=O)c1ccc2c(c1)C(C)(C)C(/C=C/c1ccccc1O)=[N+]2C	·	-8.0	68.0	-1.0*[inhibitor]	89.0	-3.0	87.0
CCc1cc2cc(C(=O)N3CCN(Cc4ccccc4)CC3)sc2s1	0.4	-13.0	77.0*[inhibitor]	91.0	89.0	-11.0	85.0
O=C(NNc1nc(-c2ccccc2)cs1)c1cccs1	-6.3	-35.0	69.0*[inhibitor]	76.0	100.0	0.0	104.0
CCOC(=O)/C(C#N)=C/c1cc2ccccc2nc1N1CCOCC1	15.8	0.0	66.0*[inhibitor]	100.0	96.0	-9.0	98.0
CN1CCN(c2nc(-c3ccccc3)nc(-c3ccccc3)c2C#N)CC1	12.5	22.0	116.0	146.0*	122.0	10.0	100.0
CCN(CC)CCCNC(=O)c1[nH]c2ccccc2c1Sc1ccc(Cl)cc1	-17.1	38.0*	105.0	163.0*	167.0	46.0	106.0
CCCCCOc1ccc(C2NC(=O)NC2=O)cc1 (configuration not stated)	9.7	13.0	110.0	113.0	·	·	·
O=C(CN(c1ccccc1)S(=O)(=O)c1ccc(F)cc1)NC1CCCCCC1	-14.4	3.0	98.0	102.0	·	·	·
O=C(Oc1coc(CSc2nnc(NC(=O)C3CC3)s2)cc1=O)c1c(F)cccc1F	1.9	-1.0	64.0*[inhibitor]	84.0	102.0	5.0	107.0
Cc1[nH]n(-c2ccccc2)c(=O)c1N=Nc1cccc([N+](=O)[O-])c1	·	0.0	100.0	96.0	·	·	·
O=C(CNC(=O)c1ccco1)Nc1ccc(Cl)cc1	2.5	3.0	107.0	105.0	·	·	·
O=C(O)C1CCCN(S(=O)(=O)c2ccccc2)C1 (configuration not stated)	1.6	-4.0	101.0	101.0	·	·	·
CCc1ccc(CCN2C(=O)c3ccccc3C2=O)nc1	9.4	-31.0	75.0*[inhibitor]	75.0	97.0	-4.0	101.0
CC(=O)N(c1cccc(Br)c1)c1nc(C)cc(C)c1C#N	-1.3	9.0	106.0	103.0	·	·	·
CCN1/C(=C\c2ccc3cc(C)ccc3[n+]2CC)Sc2cc(C)c(C)cc21	-30.2	15.0	44.0*[inhibitor]	29.0*	15.0*[inhibitor]	-29.0	61.0*
CC(C(=O)NCCc1ccc(F)cc1)N1CCN(Cc2ccccc2)CC1 (configuration not stated)	-5.1	7.0	104.0	104.0	·	·	·
C#CCOCCOCCOCCNc1nc(N2CCN(C(=O)[C@H]([C@@H](C)CC)n3cc([C@@H](N)Cc4ccc(O)cc4)nn3)CC2)nc(N2CCN(C(=O)[C@H](Cc3ccc(O)cc3)n3cc([C@@H](N)CC(C)C)nn3)CC2)n1	13.1	50.0	114.0	181.0*	118.0	8.0	101.0
O=C(NCC1COCCO1)c1cc(COc2c(F)cccc2F)on1 (configuration not stated)	-39.8	-3.0	103.0	101.0	·	·	·
COc1ccc(C)cc1-n1nnnc1SCC(=O)c1ccc2c(c1)OCCO2	·	-2.0	102.0	96.0	·	·	·
Cc1[nH]c2ccccc2c1/C=N/Nc1nc2ccccc2[nH]1	-30.5	19.0	105.0	140.0*	147.0	27.0	102.0
SMILES	Lipid droplet	MEKK2 mut-MEK5	MEKK3 PB1 HTS	MEKK2 WT-MEK5	MEKK2wt confirm	MEKK2mut confirm	MEKK3-MEK5 inh
O=C(CSc1ncccn1)n1c2c(c3ccccc31)CCCC2	·	5.0	108.0	103.0	·	·	·
CSc1nnc(-c2nnc(SC)n2-c2ccccc2)n1-c1ccccc1	13.2	-33.0	22.0*[inhibitor]	35.0*[inhibitor]	96.0	0.0	101.0
COc1ccc(-c2cc(C(F)(F)F)c3c(n2)sc2c(O)cc(=O)[nH]c23)c(OC)c1	-2.9	-2.0	103.0	88.0	·	·	·
CCC(C)(C)C1CCC2(CC1)NC(=O)N(CC(=O)N1CCN(S(=O)(=O)c3cc(C)ccc3C)CC1)C2=O (configuration not stated)	-5.7	5.0	104.0	106.0	·	·	·
COc1ccc(N(C)C(=O)c2cn(CC(C)C)c(=O)c3cc(OC)c(OC)cc23)cc1	·	6.0	103.0	103.0	·	·	·
C=CCOc1ccc(C2NC(=S)NC3=C2CCc2ccccc23)cc1 (configuration not stated)	-0.3	-17.0	94.0	93.0	·	·	·
Brc1cc(Br)cc(CN2CCSCC2)c1	-7.3	-4.0	102.0	95.0	·	·	·
Cc1cccc(C)c1NC(=O)CCn1cnc2ccccc2c1=O	8.0	-22.0	1.0*[inhibitor]	-2.0*[inhibitor]	101.0	3.0	97.0
COc1ccccc1C#Cc1ccc2c(=O)c3ccccc3n(C)c2c1	6.6	-9.0	91.0	66.0*[inhibitor]	86.0	-9.0	94.0
Cc1ccc(C)c(NC(NC(=O)c2ccccn2)C(Cl)(Cl)Cl)c1 (configuration not stated)	-11.1	-5.0	88.0	96.0	·	·	·
Cc1c(Cl)cccc1NC(=O)c1cccnc1	3.2	0.0	100.0	99.0	·	·	·
Brc1ccc(C2=Nc3cccc4cccc(c34)N2)o1	-1.9	2.0	142.0*	109.0	99.0	3.0	98.0
COc1ccc(CCC(C)NCCc2ccc(Cl)cc2Cl)cc1 (configuration not stated)	-22.5	17.0	105.0	152.0*	125.0	13.0	103.0
COc1ccc(CC(=O)OCC(=O)Nc2cccc(Cl)c2)cc1	12.0	-4.0	102.0	94.0	·	·	·
Cc1nn(CCC#N)c(N)c1C1(O)C(=O)Nc2c(Cl)cc(Cl)cc21 (configuration not stated)	7.0	3.0	97.0	103.0	·	·	·
Cc1cccc(CN2CCc3c([nH]c4ccccc34)C2)c1	-34.9	10.0	101.0	106.0	·	·	·
